# Results gathered from unrelated publications.
# Each line is one published result; the experiments were not run side by side.
# DRD3: D(3) dopamine receptor (DRD3, Homo sapiens, UniProt P35462)
# SLC6A3: Sodium-dependent dopamine transporter (SLC6A3, Homo sapiens, UniProt Q01959)
# CA12: Carbonic anhydrase 12 (CA12, Homo sapiens, UniProt O43570)
# USP51: Ubiquitin carboxyl-terminal hydrolase 51 (USP51, Homo sapiens, UniProt Q70EK9)
Structure (SMILES),target,assay,test system,conditions,inhibition [%]
COc1cc(C(C)=O)ccc1OCC(O)CN1CCN(c2cc(Cl)ccc2C)CC1 (centres unmarked),DRD3,"enzyme activity, inhibitor",,10 µM,35.9
O=C(c1ccc(Cl)cc1)N(Cc1ccccc1)C1CCCCC1,SLC6A3,cell-free assay,,10 µM,48.8
CCOC(=O)C1CSc2[nH]c(=O)sc2C1c1cn(-c2ccccc2)nc1-c1ccc(Br)cc1 (centres unmarked),CA12,"enzyme activity, inhibitor, absorbance",,10 µM,81
Clc1ccc(C(c2ccc(Cl)cc2)c2nnnn2CCCCN2CCN(CCCc3ccccc3)CC2)cc1,SLC6A3,"transporter uptake, inhibitor",HEK293,1 µM,72.7
CCOC(=O)C1CSc2[nH]c(=O)sc2C1c1cn(-c2ccccc2)nc1-c1ccc(Cl)cc1 (centres unmarked),CA12,"enzyme activity, inhibitor, absorbance",,10 µM,85.5
N[C@@H](CSSC[C@H](N)C(=O)O)C(=O)O,USP51,"enzyme activity, inhibitor",,5 µM,24
Cc1cccc(N2CCN(CC(O)COc3ccc4ccccc4c3)CC2)c1C (centres unmarked),DRD3,"enzyme activity, inhibitor",,10 µM,52.9
Clc1ccc(C(c2ccc(Cl)cc2)c2nnnn2CCCN2CCC(CCCc3ccccc3)CC2)cc1,SLC6A3,"transporter uptake, inhibitor",HEK293,1 µM,19.8
Cc1ccccc1N1CCN(CCCCN2C(=O)C3CCCN3C2=O)CC1 (centres unmarked),DRD3,"enzyme activity, inhibitor",,10 µM,47.3
COc1ccc(-c2oc3c(CC=C(C)C)c(O[C@@H]4O[C@H](CO)[C@@H](O)[C@H](O)[C@H]4O)cc(O)c3c(=O)c2O[C@@H]2O[C@@H](C)[C@H](O)[C@@H](O)[C@H]2O)cc1,USP51,"enzyme activity, inhibitor",,5 µM,7
COc1cc(CNCCc2c[nH]c3ccccc23)cc(Cl)c1OCC(N)=O,DRD3,"enzyme activity, inhibitor",,10 µM,39.6
Fc1ccc(C(c2ccc(F)cc2)c2nnnn2CCCN2CCC(Cc3ccccc3)CC2)cc1,SLC6A3,"transporter uptake, inhibitor",HEK293,1 µM,93.5
O=C(/C=C/C=C/c1ccc2c(c1)OCO2)N1CCCCC1,USP51,"enzyme activity, inhibitor",,5 µM,31
Cc1ccccc1N1CCN(CC(O)COc2ccc(C(=O)c3ccccc3)cc2)CC1 (centres unmarked),DRD3,"enzyme activity, inhibitor",,10 µM,53.1
OC[C@H]1NC[C@H](O)[C@@H](O)[C@@H]1O,USP51,"enzyme activity, inhibitor",,5 µM,0
c1ccc(CCC2CCN(CCCCn3nnnc3C(c3ccccc3)c3ccccc3)CC2)cc1,SLC6A3,"transporter uptake, inhibitor",HEK293,1 µM,80.3
COc1cc(OC)c(OC)cc1CN1CCN(Cc2c[nH]c3ccccc23)CC1,DRD3,"enzyme activity, inhibitor",,10 µM,8.6
O=C1C[C@@H](c2ccccc2)Oc2cc(O)cc(O)c21,USP51,"enzyme activity, inhibitor",,5 µM,2
N#CC1CSc2[nH]c(=O)sc2C1c1cn(-c2ccccc2)nc1-c1ccc(Br)cc1 (centres unmarked),CA12,"enzyme activity, inhibitor, absorbance",,10 nM,28.1
C[Se]CC[C@H](N)C(=O)O,USP51,"enzyme activity, inhibitor",,5 µM,34
Clc1ccc(C(c2ccc(Cl)cc2)c2nnnn2CCCN2CCC(Cc3ccccc3)CC2)cc1,SLC6A3,"transporter uptake, inhibitor",HEK293,1 µM,90.8
O=C1NC(=S)C(=Cc2cn(-c3ccccc3)nc2-c2ccc(Br)cc2)S1,CA12,"enzyme activity, inhibitor, absorbance",,10 µM,49.8
O=c1c(-c2ccc(O)cc2)coc2cc(O)ccc12,USP51,"enzyme activity, inhibitor",,5 µM,10
CCOC(=O)C1CSc2[nH]c(=O)sc2C1c1cn(-c2ccccc2)nc1-c1ccc(C)cc1 (centres unmarked),CA12,"enzyme activity, inhibitor, absorbance",,0.1 µM,28
COc1ccc(S(N)(=O)=O)cc1C(=O)NCCCN1CCN(c2ccccc2OC)CC1,DRD3,"enzyme activity, inhibitor",,10 µM,21.6
Cc1ccc(-c2nn(-c3ccccc3)cc2C2c3sc(=O)[nH]c3SC3C(=O)N(c4ccccc4)C(=O)C32)cc1 (centres unmarked),CA12,"enzyme activity, inhibitor, absorbance",,10 µM,73.9
CC(=O)c1ccc(O)c(C(=O)O)c1,USP51,"enzyme activity, inhibitor",,5 µM,29
OC(CNCc1cccc(Oc2nnnn2-c2ccccc2)c1)c1ccccc1 (centres unmarked),DRD3,"enzyme activity, inhibitor",,10 µM,29.3
CCOC(=O)C1CSc2[nH]c(=O)sc2C1c1cn(-c2ccccc2)nc1-c1ccccc1 (centres unmarked),CA12,"enzyme activity, inhibitor, absorbance",,10 nM,10.6
